Measured values: ChEMBL document CHEMBL1268918, “1,3-Benzoxazole-4-carbonitrile as a novel antifungal scaffold of β-1,6-glucan synthesis inhibitors” (Bioorg Med Chem, 2010)
Converted amounts (≈) assume the structure as drawn. The source made the active and inactive calls. The calls are words filed in the database; no cut-off is given here.

Columns and labels:
Pichia kudriavzevii [1] = test: Antifungal activity against Candida krusei ATCC 44507 assessed as concentration required to 80% growth inhibition using alamar blue staining after 18 to 72 hrs by microdilution method; format: functional
How it was run: (§1)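 Serial dilution in YPD medium (1% yeast extract, 2% peptone, […]), incubated at 37 °C. Inoculum was 1×10³–1×10⁴ cells/mL and incubation 18–72 h, both chosen per strain. MIC-1 is the lowest concentration giving 80% inhibition relative to a drug-free control.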

Nakaseomyces glabratus [2] = test: Antifungal activity against Candida glabrata ATCC 48435 assessed as concentration required to 80% growth inhibition using alamar blue staining after 18 to 72 hrs by microdilution method; format: functional; how it was run: as §1
Candida tropicalis [3] = test: Antifungal activity against Candida tropicalis ATCC 44508 assessed as concentration required to 80% growth inhibition using alamar blue staining after 18 to 72 hrs by microdilution method; format: functional; how it was run: as §1
[4] = Solubility in water at pH 6.8; format: physicochemical
[5] = Octanol-phosphate buffer partition coefficient, log D of the compound at pH 7.4; format: physicochemical
How it was run: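 Compound was shaken 30 min in equal volumes of n-octanol and phosphate-buffered saline at pH 7.4, then centrifuged at 3000 rpm for 10 min. Each layer was assayed by LC/MS, and log D was taken from the partition ratio.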

Candida albicans [6] = test: Antifungal activity against FLCZ-susceptible Candida albicans ATCC 90028 assessed as concentration required to 80% growth inhibition using alamar blue staining after 18 to 72 hrs by microdilution method; format: functional
How it was run: (§2)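 Serial broth microdilution in YPD medium (1% yeast extract, 2% peptone, […]). Starting cell density (1 × 10³–1 × 10⁴ cells/mL) and incubation time (18–72 h) were set per strain by growth speed. MIC-1 is the lowest drug concentration giving 80% growth inhibition relative to the drug-free control.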

Candida albicans [7] = test: Antifungal activity against FLCZ-resistant Candida albicans ATCC MYA-573 assessed as concentration required to 80% growth inhibition using alamar blue staining after 18 to 72 hrs by microdilution method; format: functional; how it was run: as §2
[8] = Metabolic stability in human liver microsomes at 1 uM after 30 mins; format: ADME, Microsome; details: read-out: Stability
How it was run: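 Compound was preincubated with human liver microsomes (0.5 mg/mL protein) in sodium phosphate buffer pH 7.4 for 20 min at 37 °C. NADPH started the reaction, and MeOH stopped it after 30 min. Samples were centrifuged at 4 °C, and parent loss was quantified by LC/MS/MS.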

Candida albicans [9] = test: Antifungal activity against FLCZ-susceptible Candida albicans ATCC 90028 assessed as reduction of beta-1,3-glucan level up to 4 ug/ml after 3 hrs by [14C]-glucose incorporation assay; format: functional, organism-based
How it was run: (§3)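 Exponentially growing cells were suspended in RPMI 1640 to about 0.7 A595, then drug (0–4 µg/mL) and [14C]-glucose were added. Incubation was 3 h at 30 °C with occasional shaking. Cells were heated in 3% NaOH at 80 °C for 1 h. Mannan was taken from the supernatant by Fehling's reaction, and the insoluble residue was digested overnight with Zymolyase 100T. β-1,3-glucan counts were obtained as glucan minus β-1,6-glucan.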

Candida albicans [10] = test: Antifungal activity against FLCZ-susceptible Candida albicans ATCC 90028 assessed as reduction of chitin level up to 4 ug/ml after 3 hrs by [14C]-glucose incorporation assay; format: functional, organism-based; how it was run: as §3
Candida albicans [11] = test: Antifungal activity against FLCZ-susceptible Candida albicans ATCC 90028 assessed as reduction of beta-1,6-glucan level after 3 hrs by [14C]-glucose incorporation assay; format: functional, organism-based
How it was run: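 Exponentially growing cells suspended in RPMI 1640 to absorbance ~0.7 at 595 nm; drug and [14C]-glucose added, incubated 30 °C with occasional shaking. After 3 h, cells heated in 3% NaOH at 80 °C for 1 h; mannan taken from supernatant by Fehling's reaction; insoluble residue digested with Zymolyase 100T overnight; radioactivity per fraction measured. Tested 0.016–4 µg/mL.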

Nakaseomyces glabratus [12] = test: Antifungal activity against Candida glabrata ATCC 48435 assessed as concentration required to 50% growth inhibition using alamar blue staining after 18 to 72 hrs by microdilution method; format: functional
How it was run: (§4)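 Serial broth microdilution in RPMI 1640 with 0.165 M MOPS. Inoculum was 1×10³–1×10⁴ cells/mL and incubation ran 18–72 h, both set per strain by growth rate, at 30 °C. MIC-2 is the lowest drug concentration giving 50% growth inhibition versus a drug-free control.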

Saccharomyces cerevisiae = test: Antifungal activity against Saccharomyces cerevisiae YPH500 assessed as concentration required to 50% growth inhibition using alamar blue staining after 18 to 72 hrs by microdilution method; format: functional; how it was run: as §4
Candida albicans [13] = test: Antifungal activity against FLCZ-susceptible Candida albicans ATCC 90028 assessed as reduction of mannan level up to 4 ug/ml after 3 hrs by [14C]-glucose incorporation assay; format: functional, organism-based; how it was run: as §3
Candida albicans [14] = test: Antifungal activity against Candida albicans ATCC 24433 assessed as concentration required to 50% growth inhibition using alamar blue staining after 18 to 72 hrs by microdilution method; format: functional; how it was run: as §4
Candida tropicalis [15] = test: Antifungal activity against Candida tropicalis IAM 4965 assessed as concentration required to 50% growth inhibition using alamar blue staining after 18 to 72 hrs by microdilution method; format: functional; how it was run: as §4
Pichia kudriavzevii [16] = test: Antifungal activity against Candida krusei ATCC 44507 assessed as concentration required to 50% growth inhibition using alamar blue staining after 18 to 72 hrs by microdilution method; format: functional; how it was run: as §4

CN(C)[C@H]1CCN(c2c(-c3ccccc3)c3c(c4nc(C5CC5)oc24)C(=O)OC3)C1
MIC (Pichia kudriavzevii [1]): 2 µg/mL (≈ 4.96 µM)
MIC (Nakaseomyces glabratus [2]): 0.25 µg/mL (≈ 0.62 µM)
MIC (Candida tropicalis [3]; read-out: MIC): 0.25 µg/mL (≈ 0.62 µM)
solubility [4]: 310 µg/mL (≈ 768 µM)
logD [5]: 2.6
MIC (Candida albicans [6]): 1 µg/mL (≈ 2.48 µM)
MIC (Candida albicans [7]): 1 µg/mL (≈ 2.48 µM)

CN[C@H]1CCN(c2c(-c3ccccc3)c(C)c(C#N)c3nc(C(C)(C)C)oc23)C1.Cl
remaining at 0.5 h, 1 µM [8]: 54%
Activity (Candida albicans [9]): inactive
Activity (Candida albicans [10]): inactive
Activity (Candida albicans [11]): Dose-dependent effect
MIC (Nakaseomyces glabratus [12]): 0.125 µg/mL
MIC (Pichia kudriavzevii [1]): > 4 µg/mL
MIC (Nakaseomyces glabratus [2]): 0.125 µg/mL
MIC (Candida tropicalis [3]; read-out: MIC): 0.063 µg/mL
solubility [4]: 120 µg/mL
logD [5]: 3.4
MIC (Saccharomyces cerevisiae): 0.125 µg/mL
Activity (Candida albicans [13]): inactive
MIC (Candida albicans [6]): 0.25 µg/mL
MIC (Candida albicans [14]): 16 µg/mL
MIC (Candida albicans [7]): 0.25 µg/mL
MIC (Candida tropicalis [15]): 0.25 µg/mL
MIC (Pichia kudriavzevii [16]): > 16 µg/mL

OC(Cn1cncn1)(Cn1cncn1)c1ccc(F)cc1F [FLUCONAZOLE]
MIC (Nakaseomyces glabratus [12]): 2 µg/mL (≈ 6.53 µM)
MIC (Pichia kudriavzevii [1]): 32 µg/mL (≈ 104 µM)
MIC (Nakaseomyces glabratus [2]): 16 µg/mL (≈ 52.2 µM)
MIC (Candida tropicalis [3]; read-out: MIC): 0.5 µg/mL (≈ 1.63 µM)
solubility [4]: > 2000 µg/mL
MIC (Saccharomyces cerevisiae): 4 µg/mL (≈ 13.1 µM)
MIC (Candida albicans [6]): 0.25 µg/mL (≈ 0.816 µM)
MIC (Candida albicans [14]): 0.25 µg/mL (≈ 0.816 µM)
MIC (Candida albicans [7]): > 128 µg/mL
MIC (Candida tropicalis [15]): 0.25 µg/mL (≈ 0.816 µM)
MIC (Pichia kudriavzevii [16]): 16 µg/mL (≈ 52.2 µM)

Cc1c(-c2ccccc2)c(N2CC[C@H](N(C)C)C2)n2c(nc3ccccc32)c1C#N
MIC (Nakaseomyces glabratus [12]): 0.063 µg/mL (≈ 0.159 µM)
solubility [4]: 5 µg/mL (≈ 12.6 µM)
MIC (Saccharomyces cerevisiae): 0.004 µg/mL (≈ 0.0101 µM)
MIC (Candida albicans [14]): > 4 µg/mL
MIC (Candida tropicalis [15]): 0.25 µg/mL (≈ 0.632 µM)
MIC (Pichia kudriavzevii [16]): 0.125 µg/mL (≈ 0.316 µM)

Cc1c(-c2ccccc2)c(N2CC[C@H](N(C)C)C2)n2nc(C(C)(C)C)nc2c1C#N
remaining at 0.5 h, 1 µM [8]: 9%
MIC (Nakaseomyces glabratus [12]): 0.063 µg/mL (≈ 0.157 µM)
MIC (Pichia kudriavzevii [1]): 8 µg/mL (≈ 19.9 µM)
MIC (Nakaseomyces glabratus [2]): 0.125 µg/mL (≈ 0.311 µM)
MIC (Candida tropicalis [3]; read-out: MIC): 0.125 µg/mL (≈ 0.311 µM)
MIC (Saccharomyces cerevisiae): 0.063 µg/mL (≈ 0.157 µM)
MIC (Candida albicans [6]): 0.25 µg/mL (≈ 0.621 µM)
MIC (Candida albicans [14]): > 4 µg/mL
MIC (Candida albicans [7]): 0.5 µg/mL (≈ 1.24 µM)
MIC (Candida tropicalis [15]): 0.25 µg/mL (≈ 0.621 µM)
MIC (Pichia kudriavzevii [16]): > 4 µg/mL

Cc1c(-c2ccccc2)c(N2CC[C@H](N(C)C)C2)c2oc(C3CC3)nc2c1C#N
MIC (Pichia kudriavzevii [1]): 0.125 µg/mL (≈ 0.323 µM)
MIC (Nakaseomyces glabratus [2]): 0.032 µg/mL (≈ 0.0828 µM)
MIC (Candida tropicalis [3]; read-out: MIC): 0.032 µg/mL (≈ 0.0828 µM)
solubility [4]: 10 µg/mL (≈ 25.9 µM)
logD [5]: 3.9
MIC (Candida albicans [6]): 0.063 µg/mL (≈ 0.163 µM)
MIC (Candida albicans [7]): 0.063 µg/mL (≈ 0.163 µM)

Cc1c(-c2ccccc2)c(N2CC[C@H](N(C)C)C2)c2oc(C3CCC3)nc2c1C#N
MIC (Pichia kudriavzevii [1]): 0.5 µg/mL (≈ 1.25 µM)
MIC (Candida tropicalis [3]): < 0.016 µg/mL
solubility [4]: 7 µg/mL (≈ 17.5 µM)
logD [5]: 4.5
MIC (Candida albicans [6]): 0.063 µg/mL (≈ 0.157 µM)
MIC (Candida albicans [7]): 0.125 µg/mL (≈ 0.312 µM)

CN(C)[C@H]1CCN(c2c(-c3ccccc3)cc(C#N)c3nc(C(C)(C)C)oc23)C1
remaining at 0.5 h, 1 µM [8]: 8%
MIC (Nakaseomyces glabratus [12]): 0.25 µg/mL (≈ 0.643 µM)
solubility [4]: 16 µg/mL (≈ 41.2 µM)
logD [5]: 3.8
MIC (Saccharomyces cerevisiae): 0.25 µg/mL (≈ 0.643 µM)
MIC (Candida albicans [14]): 16 µg/mL (≈ 41.2 µM)
MIC (Candida tropicalis [15]): 0.5 µg/mL (≈ 1.29 µM)
MIC (Pichia kudriavzevii [16]): 16 µg/mL (≈ 41.2 µM)
